Bioassay records as filed in PubChem BioAssay.
T cruzi growth-1 – inhibitors of T. cruzi proliferation | T. cruzi beta-gal in NIH3T3, GalScreen luminescence, 90 h | inhibition, % at 8.34 µM | actives 5.9% (n = 77,000);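 active = mean inhibition above about 93%, with at least 55% of replicates each passing it, limit read from the data, passing the limit was not always enough; inconclusive = only one of those two conditions holds; inactive = neither condition holds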
GASC1 inh – inhibitors of human demethylase GASC-1 KDM4C; Q9H3R0; GST-KDM4C 2-372, H3K9me3 peptide, LANCE TR-FRET; inhibition, % at 12.5 µM; actives 0.15% (n = 96,000);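 active = mean replicate inhibition above about 25%, with at least 55% of replicates also reaching it, limit read from the data, passing the limit was not always enough; inconclusive = only one of those two conditions met; inactive = neither condition met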
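Material: GST-tagged GASC-1 (JMJD2C) catalytic fragment, aa 2-372 / Quantity: enzyme final amount 10 nM / Medium: HEPES buffer, pH 7.5, plus ascorbate / Doses: one test concentration per compound / Incubation: 30 min reaction, 60 min detection, RT / Measured by: LANCE TR-FRET / Read-out: inhibition from TR-FRET ratio decrease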
IDH1 R132H inh – inhibitors of human IDH1 R132H | IDH1 R132H reductase, diaphorase/resazurin fluorescence, 60 min | actives 0.18% (n = 70,000) | inhibition, % at 10 µM | O75874; in the data active = inhibition above about 34%; inconclusive = no clear call, values can overlap the other calls; inactive = below about 11%;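 note: 0% = DMSO and 100% = no enzyme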
Target sequence (O75874 whole entry R132H): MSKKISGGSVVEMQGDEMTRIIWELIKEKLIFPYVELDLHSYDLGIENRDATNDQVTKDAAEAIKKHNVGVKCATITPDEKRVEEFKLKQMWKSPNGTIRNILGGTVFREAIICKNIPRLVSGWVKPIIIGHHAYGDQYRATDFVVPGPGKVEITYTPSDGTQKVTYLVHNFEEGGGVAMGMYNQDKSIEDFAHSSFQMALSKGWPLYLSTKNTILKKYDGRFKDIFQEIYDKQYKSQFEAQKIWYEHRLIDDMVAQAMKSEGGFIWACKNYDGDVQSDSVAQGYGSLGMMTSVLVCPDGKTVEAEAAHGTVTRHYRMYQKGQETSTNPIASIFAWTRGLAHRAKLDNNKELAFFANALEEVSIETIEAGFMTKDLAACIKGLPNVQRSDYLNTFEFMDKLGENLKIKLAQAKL
T cruzi growth-2 – blocks T. cruzi growth in NIH3T3 host cells. shares compounds with T cruzi growth-1. T. cruzi beta-gal in NIH3T3, GalScreen luminescence, 90 h. inhibition, % at 8.35 µM. actives 72% (n = 5,600). AID 651739;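 active = mean replicate inhibition above about 95% and at least 55% of replicates individually reaching it, limit read from the data; inconclusive = only one of the two criteria is met; inactive = neither criterion is met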
T cruzi growth-3 – Trypanosoma cruzi proliferation inhibition. shares compounds with T cruzi growth-1. T. cruzi beta-gal in NIH3T3, GalScreen luminescence, 90 h. inhibition, % at 2.09 µM. actives 21% (n = 5,600);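 active = mean inhibition above about 95%, with at least 55% of replicates also reaching it, limit read from the data; inconclusive = meets just one of the two conditions; inactive = meets neither condition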;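 note: plate controls were neutral control median for no effect and positive control median for full effect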
3T3 cytotox – NIH/3T3 (mouse) viability loss | NIH/3T3 viability, CellTiter-Glo ATP luminescence, 90 h | shares compounds with T cruzi growth-1 | AID 651742 | actives 14% (n = 5,600) | cytotoxicity (signal decrease), % at 8.35 µM;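 active = mean signal decrease across replicates above about 35% based on untreated-well scatter, with enough replicates individually passing, limit read from the data; inconclusive = no rule stated though some were filed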;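 note: 0% = median of neutral control wells and 100% = median of positive control wells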
3T3 cytotox 2 – kills mouse NIH/3T3 fibroblasts | shares compounds with T cruzi growth-1 | inhibition, % at 24.9 µM | NIH/3T3 viability, CellTiter-Glo ATP luminescence, 90 h | actives 56% (n = 5,600);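 active = mean loss of cell viability signal at or above a set limit, and enough replicates individually reaching it; inconclusive = meets only the mean limit or only the replicate share; inactive = meets neither condition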;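 note: 0% = median of neutral control wells and 100% = median of positive control wells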
Numbers without * were called inactive; ? = inconclusive; . = no result shown. Shown is part of a subset that was picked to be rich in hits.

SMILES	T cruzi growth-1	GASC1 inh	IDH1 R132H inh	T cruzi growth-2	T cruzi growth-3	3T3 cytotox	3T3 cytotox 2
C/C=C/c1ccc([C@H]2[C@@H](CO)N(S(=O)(=O)c3cccc(F)c3)[C@H]2C#N)cc1	111*	-1	0	91	93	-8	26
COc1ccc2c3c(n(C)c2c1)[C@@H](CO)N(C)CC31CCN(C(=O)Nc2cccc(F)c2)CC1	.	-1	.	.	.	.	.
Cc1cc2nn(-c3ccc(Cl)cc3)nc2cc1NC(=O)COc1ccccc1C	.	.	0	.	.	.	.
COc1ccc2c3c(n(C)c2c1)[C@@H](CO)N(Cc1ccc(F)cc1)CC31CN(CC2CCOCC2)C1	.	0	.	.	.	.	.
COc1ccc2c3c([nH]c2c1)[C@@H](CO)N(C(=O)C1CCCC1)CC31CCN(C(=O)NC(C)C)CC1	.	0	.	.	.	.	.
OC[C@@H]1[C@@H](c2ccc(-c3cccnc3)cc2)[C@H]2CN(CC3CC3)CCCCN12	44	-1	.	.	.	.	.
C/C=C/c1ccc2c(c1)O[C@@H](CN(C)Cc1cncnc1)[C@H](C)CN([C@@H](C)CO)S2(=O)=O	.	7	0	.	.	.	.
COc1ccc(NC(=O)Nc2ccc3c(c2)C(=O)N([C@H](C)CO)C[C@@H](C)[C@@H](CN(C)Cc2ccc(Cl)c(Cl)c2)OCCCC[C@H](C)O3)cc1	126*	-1	.	90	110*	2	5
Cc1cc(C(=O)Oc2c(C)cc(C(=O)O)c(O)c2C)c(O)c(C)c1O	.	.	0	.	.	.	.
O=C(Nc1cccc(F)c1)N1CCCCN2[C@H](CO)[C@@H](c3ccc(C#Cc4cccnc4)cc3)[C@H]2C1	95	-2	.	.	.	.	.
Cc1cccc(S(=O)(=O)N2C[C@@H]3[C@H](c4ccccc42)[C@H](CO)N3Cc2ccc3c(c2)OCO3)c1	109*	0	.	101*	108*	24	-31
CS(=O)(=O)N(CC(=O)Nc1ccc(F)c(Cl)c1)Cc1ccccc1	.	.	0	.	.	.	.
C[C@H](CO)N1C[C@H](C)[C@H](CN(C)C(=O)Nc2ccccc2)OCCCC[C@H](C)Oc2ccc(NS(=O)(=O)c3cccs3)cc2C1=O	42	-2	.	.	.	.	.
C/C=C/c1ccc([C@@H]2[C@H](CO)N3CCCCN(C(=O)Nc4ccccc4F)C[C@@H]23)cc1	63	-1	.	.	.	.	.
O=C(CSc1nc2ccccc2c(=O)n1-c1ccc(Cl)cc1)Nc1ccc(Cl)c(Cl)c1	.	.	0	.	.	.	.
C/C=C/c1ccc([C@H]2[C@@H](CNC(=O)CC3CC3)N(C(=O)CC)[C@H]2CO)cc1	103*	0	.	52	12	6	12
CC(C)NC(=O)N(C)C[C@H]1Oc2c(NC(=O)Nc3ccc(C(F)(F)F)cc3)cccc2C(=O)N([C@@H](C)CO)C[C@@H]1C	?	0	.	65	24	27	57*
Cc1cccc(S(=O)(=O)N2CCCCN3[C@H](C2)[C@@H](c2ccc(C#C[C@@H](C)O)cc2)[C@@H]3CO)c1	67	0	.	.	.	.	.
CC1=C(C(=O)Nc2ccccc2)C(CC(C)C)n2nc(SCc3cccc(C)c3)nc2N1 (stereo unspecified)	.	.	0	.	.	.	.
OC[C@H]1[C@@H](c2ccc(C#CC3(O)CCCC3)cc2)[C@H]2CN(Cc3cccnc3)CCCCN21	103*	1	.	49	-43	2	4
CSc1ccc(C2CN3CCCC3c3ccccc32)cc1 (stereo unspecified)	.	.	-1	.	.	.	.
CC(Oc1cccc(NC(=O)c2ccccc2Cl)c1)C(=O)c1ccc(Cl)cc1 (stereo unspecified)	.	.	0	.	.	.	.
C[C@@H]1CN([C@H](C)CO)C(=O)c2cc(C3=CCCC3)cnc2O[C@@H]1CN(C)C(=O)Nc1ccc(C(F)(F)F)cc1	111*	0	.	107*	84	?	104*
C[C@@H]1CN([C@@H](C)CO)S(=O)(=O)c2ccc(C#Cc3ccncc3)cc2O[C@H]1CN(C)S(=O)(=O)c1ccc(F)cc1	90	-6	-1	.	.	.	.
Cc1ccccc1-c1ccc([C@@H]2[C@H]3CN(C(=O)Nc4ccc(F)cc4)CCCCN3[C@H]2CO)cc1	107*	-1	.	90	105*	?	106*
SMILES	T cruzi growth-1	GASC1 inh	IDH1 R132H inh	T cruzi growth-2	T cruzi growth-3	3T3 cytotox	3T3 cytotox 2
Cc1noc(C)c1S(=O)(=O)Nc1ccc2c(c1)C(=O)N([C@@H](C)CO)C[C@@H](C)[C@H](CN(C)Cc1ccc(Cl)c(Cl)c1)OCCCC[C@@H](C)O2	?	-2	.	87	104*	57*	105*
Cc1nn(C)c(-c2n[nH]c(=S)n2-c2ccc(CC(=O)O)cc2)c1Br	.	.	2	.	.	.	.
C[C@H](CO)N1C[C@H](C)[C@H](CN(C)S(=O)(=O)c2ccc(F)cc2)OCCCC[C@H](C)Oc2ccc(NC(=O)Nc3ccc(C(F)(F)F)cc3)cc2C1=O	93	1	.	.	.	.	.
C[C@@H]1CN([C@@H](C)CO)C(=O)c2c(c3ccccc3n2C)-c2ccccc2CO[C@H]1CN(C)Cc1ccc(F)cc1	.	-3	.	.	.	.	.
O=C(CSc1nnc(-c2ccncc2)n1-c1ccc(Cl)cc1)Nc1ccc(F)cc1F	.	.	0	.	.	.	.
CN1C(=O)c2cc(NC(=O)Cc3cccs3)ccc2OC[C@H]2O[C@@H](CC(=O)N[C@@H]3CCN(Cc4ccccc4)C3)CC[C@H]21	90	3	.	.	.	.	.
C[C@@H]1CCCCO[C@@H](CN(C)S(=O)(=O)c2ccc(Cl)cc2)[C@@H](C)CN([C@@H](C)CO)C(=O)c2cc(NC(=O)Nc3ccc4c(c3)OCO4)ccc2O1	97*	0	.	105*	79	16	27
O=C(CCCOc1ccc(Cl)cc1Cl)Nc1ccc2c(c1)C(=O)NC2=O	.	.	0	.	.	.	.
Cc1cc(Cl)ccc1N(CC(=O)Nc1cc(Cl)cc(Cl)c1)S(C)(=O)=O	.	.	1	.	.	.	.
CN1C(=O)c2cc(NC(=O)Nc3ccc(Cl)cc3)ccc2OC[C@@H]2O[C@H](CC(=O)NCCN3CCCCC3)CC[C@@H]21	103*	1	.	108*	79	0	8
C[C@H](O)C#Cc1ccc2c(c1)O[C@@H](CN(C)Cc1ccc(-c3ccccc3)cc1)[C@H](C)CN([C@H](C)CO)S2(=O)=O	60	0	0	.	.	.	.
C[C@H]1CN([C@@H](C)CO)S(=O)(=O)c2ccc(C3=CCCCC3)cc2O[C@H]1CN(C)Cc1cncnc1	78	2	.	.	.	.	.
NC(=O)c1c(NC(=O)COc2cccc(C(F)(F)F)c2)sc2c1CCC2	.	.	0	.	.	.	.
C[C@H]1CN([C@@H](C)CO)C(=O)c2cccc(NC(=O)C3CC3)c2O[C@@H]1CN(C)Cc1ccc(C(=O)Nc2ccccc2N)cc1	91	1	0	.	.	.	.
C[C@@H]1CN([C@@H](C)CO)C(=O)c2cc(NC(=O)Nc3ccc4c(c3)OCO4)ccc2O[C@@H]1CN(C)Cc1ccc(Cl)c(Cl)c1	?	-1	2	97*	95	57*	90*
